Reference: the EternaBench riboswitch data

Tested on: MS2 coat protein
Experiment: apparent Kd, MS2 coat protein; higher = weaker binding; RNA-MaP array; FMN 200 µM where present
Summary of the method: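 SNAP-549-labelled MS2 coat protein, doubled from 0.7 or 1.5 nM to 3 µM, was titrated over designs transcribed by stalled E. coli RNA polymerase on Illumina sequencing-chip clusters. Titrations were run without and then with constant ligand in 100 mM Tris-HCl pH 7.5, 80 mM KCl, 4 mM MgCl2, BSA, DTT, yeast tRNA and Tween-20. The apparent Kd is the median of filtered per-cluster fits to green signal normalised to red-channel RNA signal and control-cluster median Fmax.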

[1] = designed as: OFF switch for flavin mononucleotide, no ligand
[2] = ligand present: flavin mononucleotide, designed as: OFF switch for flavin mononucleotide
[3] = designed as: ON switch for flavin mononucleotide, no ligand
[4] = ligand present: flavin mononucleotide, designed as: ON switch for flavin mononucleotide

Sequence	apparent Kd [1] [nM]	apparent Kd [2] [nM]	apparent Kd [3] [nM]	apparent Kd [4] [nM]
CAGCGGGUCUUCAGGGUAAUGAACAUGAGGAUCACCCAUGUGCAGGAUAUGACGGAUCCGCACCGUCAGAAGGGCACUAAGUGA	26.7	32.5	–	–
GCCAGUUAUGUAGGAUAUGCGAGGCGAGCCUGAGCAGAAGGACAUGAGGAUCACCCAUGUAUUGCGGUUUAAGUUCUGAUCGCU	22.2	47.2	–	–
CUUAUGUGAGGAUAUGGUGUUGGCCACAGGAAAAAGAUUCUCCAGAAGGCACAUGAGGAUCACCCAUGUAGUGA	51.3	120	–	–
GUGGUUGUCGUAGGAUAUGUAGGAUAUUCCUACAUGAGGAUCACCCAUGUUCGCAUGGAAGAAGGACAGAAGGACGAUGACCAU	–	–	1020	10.7
CUUUCGUGAGGAUAUGUGGCUUCGAUCGUGAGAUCGAAAAUACAGAAGGCACAUGAGGAUCACCCAUGUUCCUC	37.8	456	–	–
GGGUACAUCGGAGGAUAUCACGUAAAUACAUGAGGAUCACCCAUGUCGAUGGAGACAUCGGAGAUUGAGAAGGCCGAUGUACCG	–	–	7.6	5.33
CUUAAACAUGAGGAUCACCCAUGUCAGGAUAUGAUACUAUGUACUUCGGUACAUAGUAUCAGAAGGGAUAUAAA	34.2	33.5	–	–
CCGAAUAAGCAGGAUAUCGAAUCGGAGACGAUUCGAGAAGGGUUAACAUGAGGAUCACCCAUGUUCCUUAACGG	19.1	20.8	–	–
AGUACAUCAGGAUAUACAUGGAAGAUCAUUAUGACCCAUCUACAUGAGGAUCACCCAUGUAGAAGGGAUGUACA	24.6	16.9	–	–
GGUUGUCAUCGUCGUCCUUUCGGUACAUGAGGAUCACCCAUGUAGGAUAUGCUGCAUUCGAUGUGGCAGAAGGGCGUGUGUGUU	16.7	18.4	–	–
UUGUACCGGUGAGGAUAUUUUUAAUAGAACUUUAUGAUAUACAUGAGGAUCACCCAUGUUACUUUAAAGAAGGCAUCGGAUUAU	18.9	14.8	–	–
UAUAUAUAGGCAGGAUAUACAUGUAUAUAUAAUUUUUUAUAUAUUAUUACAUGAGGAUCACCCAUGUAGAAGGGCCAUAUUAUA	34.8	51	–	–
GGGCCGUAGUAGAAGGGAUAUACGUUAGGUAUAUCAGGAUAUACAUGAGGAUCACCCAUGUUCUAACAGUGAUAGUCCUCCCUA	19.8	55.4	–	–
GAGCGAAAGCUCAAUGUCGAUAGCAGAAGGACAUCCUUAAACAUGAAAACAUGAGGAUCACCCAUGUAGGAUAUGCUAUCGACU	7.31	9.1	–	–
AUACAUGAGGAUCACCCAUGUUACUGGGUCUUAAUAGAACGUAGAAGGAUGAUUUUAUAAAUAACAUAGGAUAUACAAUAUUGU	181	105	–	–
CUGUAUGAUGUAGGAUAUACUUUAAUAUUGUAAGUAGAAGGACAUGAGGAUCACCCAUGUAUAUAAAUUUUAAUUAUUUUUGCG	51.2	39.3	–	–
GAUUCACAUGAGGAUCACCCAUGUGAGGAUAUAGUGCAAGAGGUGGAUGCCCACCUCCCUAGAAGGCACACGGG	28.6	24	–	–
GCAUGCGUUCGAGGAUAUCGGUGAGAAACGGAACGAGAAGGCGAUCGAAUGUCUCAUAUUAUGAACAUGAGGAUCACCCAUGUA	–	–	514	131
CUGAGCAAUCAAGGAUAUCACGUCGAUUAGACGUGAGAAGGUGAUCAUCACAUGAGGAUCACCCAUGUGUUACAUGGAGCUCAG	–	–	1170	218
UGUCGGAGCAGAGGAUAUUACAUGAGGAUCACCCAUGUAUGUACCAAUAGCUGGAAACAGCAAUGUAAGAAGGCUGCUCCGACA	6	24.7	–	–
AAUCCACAUGAGGAUCACCCAUGUCAGGAUAUCGUGUCGCGGGUUUCGGUCCGUGAUGCGAGAAGGGACGGCUG	31.9	53.1	–	–

Sequence	apparent Kd [1] [nM]	apparent Kd [2] [nM]	apparent Kd [3] [nM]	apparent Kd [4] [nM]
CUUUUAUUGGUCCAUUUUUUCAACAUGAGGAUCACCCAUGUGCAGGAUAUCGUGAUUAUUAUCAACGAGAAGGGCAGAUUCACG	29	73.6	–	–
GGGUACAUCGGAGGAUAUCAUGUAAAUACAUGAGGAUCACCCAUGUCGAUGGAGACAACGGAGAUUGAGAAGGCCGAUGUACCG	–	–	952	108
UUAAUUAACAAGAAGGCUAACAUGAGGAUCACCCAUGUUGUACAUGGAUAUAGAGGAUAUUGCUAAUAAUUAUUUAUCUUAAUU	25.3	19.4	–	–
GCUGCGCGAGGAUAUGCGGUUCGGGCGGUGGCCGCUGGCGGACAUGAGGAUCACCCAUGUAGAAGGCGUGCGGG	22.5	23.2	–	–
AGCUGUGGCCGAGGAUAUCUGUUCCAUAAAACCGAAAUAUAAUCGGACAUGAGGAUCACCCAUGUAGAGAAGGCGGUCUCAGCA	23.9	26.4	–	–
UUCAAUCACAUAGGAUAUAGAAUAUUAUUUUUUUACAUGAGGAUCACCCAUGUUUUAUUGGGUUUCUAGAAGGAUGAGUUAUUA	–	–	451	289
GGGCCAUAGUAGAAGGGAUAUACGAAAGGUAUAUCAGGAUAUACAUGAGGAUCACCCAUGUUCUAACAGUGAUAGUCCUCCCUA	22.4	69.8	–	–
AUUUUAUAAUAGAAGGUAGACUUCAUGAGGAUCACCCAUGUGUUGGUACUAAGGAUAUGUAAUAACAUGAGGAUCACCCAUGUC	–	–	53.3	51.7
GGUACUCAAAGAGUACUUGGUCGAACAUGAGGAUCACCCAUGUAGGAUAUACGAAGCAAGAAGUAGUAGAAGGACGUGUGCAGC	12.4	12.1	–	–
CGCAAACAUGAGGAUCACCCAUGUCAAUGUGAUCAAGGAUAUGGGUUCCUAAACGGAACACCAGAAGGUGAGUAGA	–	–	85.2	23.8
AAAACAUGAGGAUCACCCAUGUAAAGAUCGGUUAAUGAAAGUGAGGAUAUACAAAAUUUUAUAGAGUAGAAGGCACUGGGUACA	–	–	28.7	30.1
CGCUAUGACAUAGGAUAUUGGUACAUGAGGAUCACCCAUGUCAACUAUGGAAUAGAAUUAGUUGACAAGAAGGAUGUGGUAGCG	–	–	47.2	10.3
CAUUAGCGAGGAUAUACAUGAGGAUCACCCAUGUGAUCCUAAGGCUGAUCAAGCCUAUGUAGAAGGCGCAAAUC	593	83.6	–	–
AAAACAUGAGGAUCACCCAUGUAUAGAUCGGUUAAUAGAAGUGAGGAUAUGCUUAAAAUAAGGUAGCAGAAGGCACUGGGUACA	–	–	23.9	25.1
GGUGCGUAUGUGAGGAUAUGCUGGUCCUUGGAUCGGCAGAAGGCACAUGAGGAUCACCCAUGUGGUGUCGUACG	59.6	228	–	–
UAAAGUGUGGAGGAUAUGGACCGCGCUAGUGGUCCAGAAGGUCAAACAUGAGGAUCACCCAUGUCCCGUGAUUA	54.5	67.7	–	–
CUCAGACAUGAGGAUCACCCAUGUGAGGAUAUGAUGCGAUCGUCGAAAGACGAUAGCAUCAGAAGGCACAAAUG	78.4	305	–	–
GACAUGAGGAUCACCCAUGUACAUGAGGAUCACCCAUGUUCUGAGGAUAUAGAUGAGGAUCACCUCUAGAAGGCAGCGCGCGCG	251	202	–	–
GGAUAUGUCGUCUACAUGAGGAUCACCCAUGUUGAUAAACAUGAGGAUAUUGAUAAGAAUUGUAUCGAGAAGGUAUGUAGGUCC	–	–	106	89.5
AGAUGACGAUGUUAUCUUCGUCGGACAUGAGGAUCACCCAUGUAGGAUAUGCUACUCAAAGAGUAGCAGAAGGACAUGUGUCUU	37.4	245	–	–
GAUGGAGAGCAGGAUAUCUUGGGUAAGCAUCAUAGAGAAGGGCUCACAUGAGGAUCACCCAUGUGGUCCAAGAA	14.2	56	–	–
